Compound activity (PubChem BioAssay)
GPR7 antagonist: human neuropeptides B/W receptor 1 antagonism | P48145 | GPR7-expressing cells, fluorescence antagonist assay | AID 1861 | 1.1% of 290,000 active | inhibition, % at 4.4 µM; in the data active means inhibition above about 16%, passing the limit was not always enough;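 further: cells stimulated with the agonist NPW; 0% = agonist with vehicle and 100% = vehicle without agonist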
Pemphigus Ab inh: blocks pemphigus antibody binding to human desmoglein-3; P32926; DSG3-coupled beads, scFv-anti-DSG3-GFP binding, flow cytometry; active compounds read low; binding (percent of control), % at 10 µM; 0.48% of 310,000 active;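 active means binding more than 3 SD below its plate's average and above zero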;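 further: hits lower antibody fragment binding to DSG3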
Target sequence (P32926 whole entry, looked up, the tested form may be a part): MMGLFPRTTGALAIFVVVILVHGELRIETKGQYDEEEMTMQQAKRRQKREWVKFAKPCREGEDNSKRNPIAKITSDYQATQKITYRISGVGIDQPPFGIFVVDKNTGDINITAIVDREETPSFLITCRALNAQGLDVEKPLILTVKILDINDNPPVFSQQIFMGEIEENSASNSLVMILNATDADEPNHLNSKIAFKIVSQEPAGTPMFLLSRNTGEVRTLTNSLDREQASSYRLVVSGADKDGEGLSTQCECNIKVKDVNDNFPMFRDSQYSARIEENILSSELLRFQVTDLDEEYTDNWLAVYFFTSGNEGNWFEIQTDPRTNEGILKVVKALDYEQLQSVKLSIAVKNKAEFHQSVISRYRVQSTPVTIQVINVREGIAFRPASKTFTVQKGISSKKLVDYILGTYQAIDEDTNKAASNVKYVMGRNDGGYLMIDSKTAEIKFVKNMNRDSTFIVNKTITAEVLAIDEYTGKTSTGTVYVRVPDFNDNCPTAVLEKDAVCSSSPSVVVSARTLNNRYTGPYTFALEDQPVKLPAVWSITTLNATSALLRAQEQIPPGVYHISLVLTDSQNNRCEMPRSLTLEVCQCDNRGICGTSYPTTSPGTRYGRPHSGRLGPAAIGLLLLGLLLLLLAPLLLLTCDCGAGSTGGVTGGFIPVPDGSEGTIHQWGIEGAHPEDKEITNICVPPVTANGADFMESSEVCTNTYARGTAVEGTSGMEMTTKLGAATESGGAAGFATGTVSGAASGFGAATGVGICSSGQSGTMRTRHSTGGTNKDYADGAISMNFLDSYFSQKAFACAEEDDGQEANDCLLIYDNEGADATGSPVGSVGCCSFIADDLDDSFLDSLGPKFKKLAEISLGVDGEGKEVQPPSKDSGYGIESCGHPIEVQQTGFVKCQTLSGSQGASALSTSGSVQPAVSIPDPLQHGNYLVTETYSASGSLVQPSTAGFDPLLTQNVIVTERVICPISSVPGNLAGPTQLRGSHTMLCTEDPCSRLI
T cell modulator: T cell immune modulation candidate | 2C CD8+ T cell-vesicle binding, flow cytometry; active compounds read low | response (vesicle binding), % at 7 µM | 0.068% of 330,000 active | AID 2052;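 active means response, share of CD8 T cells binding vesicles, and their 90th percentile fluorescence all below set limits, cut at about 80% in these data, passing the limit was not always enough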;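 further: values below 100% mean blocked vesicle binding to the CD8+ T cells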
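Material: murine 2C transgenic CD8+ T lymphocytes / Also added: QL9-peptide-loaded Drosophila micro-vesicles bearing Ld, ICAM-1 and B7-1 / Schedule: binding step 1.5 h, 37 °C, antibody labelling 20 min, ice / Signal: flow cytometry, PE anti-B7-1 (FL2) versus Alexa647 anti-CD8 (FL8), PFA-fixed / Evaluation: percent CD8+ FL2 mean versus row control / Benchmarks: naked versus QL9-loaded vesicles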
pCIP destab: lowers stability of the mouse p/CIP coactivator protein | Q05BA5 | F442A p/CIP-EGFP cells, EGFP fluorescence, 16 h | decrease of EGFP signal, % at 10 µM | 0.01% of 290,000 active;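 active means EGFP signal decrease of at least 30% at 10 µM or well 3 SD below plate mean, unless failing retest; inactive means the rest, including hits failing retest or dose response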
CHT allo act: allosterically activates the human high affinity choline transporter; 0.49% of 310,000 active; CHT-expressing cells, membrane potential dye, choline EC20; active compounds read high; LV-AA mutant CHT in HEK293 cells; AID 488977; B-score at 10 µM;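 active means initial fluorescence not abnormally high and integrated response B-score, plate-corrected, over 3 SD above library mean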
CHT inh: human CHT choline transport inhibition; Q9GZV3; CHT-expressing cells, membrane potential dye, choline response; active compounds read low; B-score at 10 µM; 0.86% of 310,000 active; AID 488975;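 active means B-score over 3 SD under the library average, and starting fluorescence ratio not unusually high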;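 further: choline stimulus applied at its EC90 after an EC20 pre-addition; B-score computed on integrated fluorescence ratio after choline addition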
CHT activ conf: confirmation of human choline transporter (CHT) activators | 91% of 2,500 active | shares compounds with CHT allo act | CHT-expressing cells, membrane potential dye fluorescence (FDSS); % of choline EC20–EC90 response window; HEK293 expressing CHT LV-AA mutant; choline added at its EC20 | AID 504833 | activation, % at 10 µM;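 active means primary screen active, with duplicate mean activation above negative control mean plus 3 SD, cut at about 11% in these data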
HEK293 MP dye: activity in parental HEK293 cells lacking CHT; shares compounds with CHT allo act; membrane potential dye fluorescence (FDSS); measured after EC20 choline addition; ratio readout change at 10 µM, hits read low; 62% of 2,500 active; AID 623908;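 active means duplicate-averaged ratio beyond 3 SD from buffer wells, up or down, though filed actives are nearly all decreases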
* hit, by the source's call; i = inactive; · = no result shown; ! = repeats disagree. Compounds with a hit are over-represented: about 2.3% of the library has one in this group of screens.

SMILES | GPR7 antagonist | Pemphigus Ab inh | T cell modulator | pCIP destab | CHT allo act | CHT inh | CHT activ conf | HEK293 MP dye
Cc1nnc2sc(-c3cccc(NC(=O)c4cccnc4)c3)nn12 | -7.8 | 93.4 | 146.4 | 3.7 | 7.88* | i | 35.0* | -49.3*
CCN(CC)Cc1cc(Nc2ccnc3cc(Cl)ccc23)ccc1O | -5.5 | 104.3 | 344.1 | 1.1 | 7.5*! | i | 48.2* | -51.9*
CCOC(=O)c1c(C)n(-c2ccc(OC)cc2)c2ccc(O)c(CN(C)C)c12 | 5.1 | 92.5 | 146.9 | -5.7 | 6.53* | i | 9.0 | -25.7*
Cc1cc(Cl)ccc1OC(C)C(=O)NCCCCc1ccccc1 (centres undefined) | 3.3 | 101.8 | 268.0 | -1.6 | i | i | · | ·
Cc1nc([N+](=O)[O-])c(N2CCN(Cc3ccccc3)CC2)n1Cc1ccccc1 | 5.8 | 107.1 | 945.0 | 7.0 | 7.37* | i | 32.8* | i
O=C(c1ccc(N2CCCC2)c([N+](=O)[O-])c1)N1CCN(S(=O)(=O)c2ccccc2)CC1 | · | 102.5 | · | · | · | · | · | ·
CC(C)CC(COCc1ccc([N+](=O)[O-])cc1)N1CCN(C(=O)c2ccc(C(F)(F)F)cc2)CCC1=O (centres undefined) | 11.4 | 101.9 | 276.4 | -23.0 | i | i | 28.8* | i
Cc1cc(C)nc(NC(=O)c2cnc3sccn3c2=O)n1 | -1.8 | 100.4 | 380.0 | -18.2 | 9.06* | i | 51.7* | -50.5*
COc1ccc(-c2cn(-c3ccc(OC)cc3)c3[n+]2-c2ccccc2CC3)cc1 | 24.4* | 99.9 | 201.4 | -8.7 | 9.51* | i | 52.5* | i
CC(C)(C)OC(=O)N1Cc2ccccc2C[C@H]1C(=O)NC1CCCC1 | -7.8 | 94.0 | 190.0 | -7.1 | i | i | 2.1 | i
O=C(c1cccs1)N1C[C@H](O)[C@@H](n2cc(-c3ccc(F)cc3)nn2)C[C@@H]1c1ccccc1 | · | 110.2 | · | · | · | · | · | ·
S=C(NCCC(c1ccccc1)c1ccccc1)Nc1cccc(Cl)c1 | -4.3 | 98.8 | 193.2 | -1.4 | i | i | · | ·
Cc1sc2nc(CSc3ccccc3)nc(N3CCC(C(N)=O)CC3)c2c1C | 5.0 | 104.6 | 281.4 | -3.9 | i | i | · | ·
CC(=O)c1cccc(NC(=O)c2ccoc2C)c1 | -3.6 | 102.3 | 289.1 | 3.5 | i | i | · | ·
NC(=O)c1[nH]cnc1N=NN(CCO)Cc1ccccc1 | · | 96.1 | · | · | · | · | · | ·
Cc1ccc(CNc2ncc(-c3ccc4c(c3)OCO4)n2C)cc1 | 5.5 | 104.4 | 437.3 | 4.7 | 6.59* | i | 24.6* | -31*
Cc1cc2[nH]c(=O)c(=O)[nH]c2cc1S(=O)(=O)Nc1ccccc1F | -0.7 | 119.1 | 251.6 | 10.1 | 7.73* | i | 3.2 | i
Fc1ccc(C(c2nnnn2Cc2ccco2)N2CCN(C3CCCCC3)CC2)cc1 (centres undefined) | 18.7 | · | 391.8 | -2.6 | i | i | 31.5* | i
Cc1ccc(C(C(=O)NC2CCCCC2)N(Cc2ccco2)C(=O)Cc2c[nH]c3ccccc23)o1 (centres undefined) | 23.9 | 78.5 | 422.7 | 1.2 | 6.41* | i | 26.0* | i
O=C(NCCc1ccco1)C(=O)NCC1OCCCN1S(=O)(=O)c1ccc(Cl)cc1 (centres undefined) | -18.6 | · | 0.0 | 10.8 | i | i | · | ·
CC(C)(C)NCC(O)COc1c(F)cc(Br)cc1F (centres undefined) | -7.8 | 102.3 | 655.3 | -11.1 | i | i | · | ·
CCOC(=O)[C@H]1[C@H]2COc3ccc(Br)cc3[C@@H]2N2C(=O)N(c3ccccc3)C(=O)[C@@]12C | · | 100.6 | 356.6 | · | · | · | · | ·
CN1CCN(CCCn2cnc3c(=O)oc4ccccc4c32)CC1 | 2.8 | 97.3 | 475.3 | -1.4 | 9.41* | i | 66.2* | -67*
Cc1nc2ccc(Br)cc2c2c1CC(CO)O2 (centres undefined) | -2.1 | 104.4 | 213.5 | -0.9 | 6.85* | i | 53.1* | -52.6*
Cc1csc(NC(=O)C(C)N2C(=O)c3ccccc3S2(=O)=O)n1 (centres undefined) | -1.7 | · | i | 19.6 | i | i | 10.7* | i
SMILES | GPR7 antagonist | Pemphigus Ab inh | T cell modulator | pCIP destab | CHT allo act | CHT inh | CHT activ conf | HEK293 MP dye
CCOC(=O)c1c(C)n(-c2ccc(C)cc2)c2ccc(O)c(CN(C)C)c12 | -1.2 | 96.3 | 491.4 | -18.3 | 8.76* | i | 15.2* | i
CC(c1ccc2ccccc2c1)c1ccccc1C(=O)O (centres undefined) | · | 105.0 | · | · | · | · | · | ·
COCc1cc(C)nc(SCC[N+](C)(C)CC(=O)Nc2ccccc2)c1C#N | -6.0 | 126.6 | 318.2 | 9.5 | i | i | 36.9* | -28.4*
CCN1CCN(c2c(Cl)cccc2NC(=O)c2ccco2)CC1 | 2.8 | 99.0 | 184.0 | -17.9 | 7.57* | i | 54.4* | -33.1*
COc1ccccc1N(C(=O)c1ccco1)C(C(=O)NC1CCCC1)c1cccs1 (centres undefined) | 14.3 | · | 251.3 | -9.8 | 11.1* | i | 22.7* | i
O=C(N/N=C/c1ccc([N+](=O)[O-])o1)c1ccncc1 | 0.3 | 108.6 | 245.1 | -7.1 | i | i | 56.3* | -47.4*
CC/C(=C/c1sc2ccc(C)cc2[n+]1CCCS(=O)(=O)[O-])SC | 3.2 | · | 500.2 | -4.9 | 6.78* | i | 48.0* | i
O=C1c2cccc3cccc(c23)C(=O)N1CCN1CCN(CC(O)COc2ccccc2)CC1 (centres undefined) | -10.5 | 102.1 | 204.8 | 4.9 | i | i | -1.1 | i
CC1(C)CC(N2CCN(c3ccccc3)CC2)=CC(=[N+]2CCCC2)C1 | 6.3 | 89.2 | 219.9 | -30.8 | i | i | 40.8* | i
CCN(CC)CCNC(=O)c1ccc(NC(C)=O)cc1 | 7.5 | 118.5 | 383.0 | -20.1 | i | i | · | ·
O=CNc1ccc2c3c(cccc13)-c1ccccc1-2 | · | 89.6 | · | · | · | · | · | ·
FC(F)Sc1ccc(-n2cc(-c3ccccc3)[n+]3c2CCC3)cc1 | -7.3 | 96.0 | 244.9 | -10.2 | i | i | 21.2* | -39.8*
COc1cccc(-c2ccc3c(c2)C2CC3CCN2C(C)=O)c1 (centres undefined) | · | 92.0 | · | · | · | · | · | ·
CC(C(=O)Nc1cccnc1)c1ccc([N+](=O)[O-])cc1 (centres undefined) | 1.0 | 109.8 | 230.4 | 5.0 | i | i | · | ·
Cc1cn2nc(N)c3ccccc3c2n1 | -3.1 | 106.9 | 199.0 | -0.6 | i | i | 62.1* | -56.9*
Clc1ccc2c(NCc3ccccc3)ccnc2c1 | 13.8 | 114.5 | 293.5 | -15.1 | i | i | · | ·
